Measured values taken from ChEMBL document CHEMBL1134581, “Synthesis and in vitro antitumor activity of oligonucleotide-tethered and related platinum complexes” (J Med Chem, 2001).

What was measured:
Assay type in all cases: functional, cell-based, Homo sapiens
[1] = Growth and colony formation inhibition of PA-1 ovarian cancer cell lines
Procedure, shortened: (§1)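 Colony formation in PA-1 (wt p53, 7 days of drug) and SKOV-3 (p53-null, 10 days of drug). Both in RPMI 1640 with 10% FBS and 2 mM L-glutamine, 300–500 cells/well, attached 1 day. Colonies stained with 0.1% crystal violet in methanol and counted. IC50 extrapolated; three experiments. Also an MTT assay: PA-1 1000 cells/well, 1 day attachment, 5 days of drug; SKOV-3 600 cells/well, 2 days attachment, 7 days of drug. MTT 5 h, DMSO, read at 570/630 nm; four experiments.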

SK-OV-3 = test: Growth and colony formation inhibition of SKOV-3 ovarian cancer cell lines; procedure, shortened: as §1
CCRF-CEM = test: Growth and colony formation inhibition of CEM leukemia cancer cell lines
Procedure, shortened: (§2)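 CEM and teniposide-resistant CEM/VM-1 leukemia cells in suspension, MEM with 10% FBS and 2 mM L-glutamine, 37 °C, 5% CO2. Exponentially growing cells seeded in triplicate at 3 × 10^5 cells/mL. Drugs dissolved in DMSO or PBS, serially diluted, 48 h exposure. Growth inhibition by Coulter counting. IC50 extrapolated from the concentration–% inhibition plot. Mean ± SD of three experiments.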

A2780 = test: Growth and colony formation inhibition of A2780 ovarian cancer cell lines
Procedure, shortened: (§3)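 Colony formation assay in A2780 (wt p53) and SW626 (mutant p53) monolayers, RPMI 1640 with 10% FBS and 2 mM L-glutamine, 37 °C, 5% CO2. 300–500 cells/well, attached 1 day, then serially diluted drug. Exposure 7 days for A2780, 10 days for SW626. Colonies fixed and stained with 0.1% crystal violet in methanol, then counted. IC50 extrapolated. Mean ± SD of three experiments.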

[2] = Growth and colony formation inhibition of SW626 ovarian cancer cell lines; procedure, shortened: as §3
[3] = Growth and colony formation inhibition of VM-1 leukemia cancer cell lines; procedure, shortened: as §2

Substance	IC50 [1] [µM]	IC50 (SK-OV-3) [µM]	IC50 (CCRF-CEM) [µM]	IC50 (A2780) [µM]	IC50 [2] [µM]	IC50 [3] [µM]
Dichlorodi(3-hydroxypropylamine)platinum (II)	1.2	20	–	–	–	–
Amminedichloro(4-hydroxybutylamine)platinum (II)	0.4	6	–	–	–	–
Amminedichloro(2-hydroxyethylamine)platinum (II)	0.7	13	–	–	–	–
Tetrachlorodi(4-hydroxybutylamine)platinum(IV)	1	4	10	2.2	7	10
CARBOPLATIN	2.4	28.5	–	–	–	–
Dichlorodiacetyl oxy-(ammino acetoxy butylammino ethanol) platinum (II)	0.8	22	–	–	–	–
Dichlorodi(4-hydroxybutylamine)platinum (II)	1.5	23	–	–	–	–
Tetrachlorodi(3-hydroxypropylamine)platinum(IV)	0.6	10	8	1.6	3	5
DICHLORO(AMMINO ETHYLAMMINO ETHANOL) PLATINUM(II) [listing 1 of 2 here]	2.9	30	–	–	–	–
CISPLATIN	0.3	0.5	< 1	0.6	0.5	< 1
Amminetetrachloro(4-hydroxyethylamine)platinum(IV)	0.9	10	–	–	–	–
Dichlorodiacetyl oxy-(ammino acetoxy ethylammino ethanol) platinum (II)	2.8	10	–	–	–	–
DICHLORO(AMMINO ETHYLAMMINO ETHANOL) PLATINUM(II) [listing 2 of 2 here]	1.7	26	–	–	–	–
Dichloro diacetyl oxy-(amino ethylamino ethanol) platinum	1.5	24	7	2.8	28	7
3-(7a-Chloro-7-diisopropylamino-hexahydro-6-oxa-1,3a-diaza-platinum-7lambda*5*-phospha-inden-7-yloxy)-propionitrile	165	> 200	–	125	> 200	–
Amminetetrachloro(4-hydroxybutylamine)platinum(IV)	0.2	9	–	–	–	–
